Experimental data reported in ChEMBL document CHEMBL2040734, “Benzothiazoles: search for anticancer agents” (2012).

Experiments:
Type in all cases: functional
A549 [1] = test: Cytotoxicity against human A549 cells assessed as cell growth at 1 uM after 48 hrs by sulforhodamine B assay; conditions: A549, 48 h, read-out: Activity
Summary of the method: (§1)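 NCI-60 five-dose screen. Cells were grown in RPMI 1640 with 5% FBS and 2 mM L-glutamine and preincubated 24 h. Compound (DMSO stock) was tested at 0.01, 0.1, 1, 10 and 100 µM for 48 h at 37 °C. Cells were fixed in situ with cold TCA (final 10%) and stained with 0.4% SRB. A515 was read, and percent growth was calculated against time-zero and control plates.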

BT-549 = test: Cytotoxicity against human BT549 cells assessed as cell growth at 0.01 uM after 48 hrs by sulforhodamine B assay; conditions: BT-549, 48 h, read-out: Activity; summary of the method: as §1
OVCAR-3 = test: Cytotoxicity against human OVCAR3 cells assessed as cell growth at 0.01 uM after 48 hrs by sulforhodamine B assay; conditions: OVCAR-3, 48 h, read-out: Activity
SK-MEL-5 [2] = test: Cytotoxicity against human SK-MEL-5 cells assessed as cell growth at 0.01 uM after 48 hrs by sulforhodamine B assay; conditions: SK-MEL-5, 48 h, read-out: Activity
NCI-H226 = test: Growth inhibition of human NCI-H226 cells after 48 hrs by sulforhodamine B assay; conditions: NCI-H226, 48 h
Summary of the method: (§2)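 Adherent NCI-60 lines were grown in RPMI 1640 with 5% FBS and 2 mM L-glutamine, plated at 5000–40,000 cells/well and preincubated 24 h. They were then exposed to five concentrations (0.01–100 µM, from a DMSO stock) for 48 h at 37 °C, 5% CO2. Cells were fixed with cold TCA (10% final, 60 min, 4 °C) and stained with 0.4% SRB. Dye was solubilized in 10 mM Tris base and A515 read. GI50 was derived from time-zero, control and treated absorbances.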

[3] = Cytotoxicity against human Hs 578T cells assessed as cell growth at 10 uM after 48 hrs by sulforhodamine B assay; conditions: read-out: Activity
Summary of the method: (§3)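 Five-dose NCI panel run at 0.01, 0.1, 1, 10 and 100 µM. Cells were in RPMI 1640 with 5% FBS and 2 mM L-glutamine, seeded at 5000–40,000 cells/well and pre-incubated 24 h. Drug was diluted from a DMSO stock into medium with 50 µg/ml gentamicin. Exposure was 48 h at 37 °C, 5% CO2. Cells were fixed with cold TCA and stained with 0.4% SRB, read at 515 nm. Percent growth came from time-zero, control and test absorbances.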

SK-MEL-5 [4] = test: Cytotoxicity against human SK-MEL-5 cells assessed as cell growth at 10 uM after 48 hrs by sulforhodamine B assay; conditions: SK-MEL-5, 48 h, read-out: Activity
T47D = test: Cytotoxicity against human T47D cells assessed as cell growth at 10 '-5 M after 48 hrs by sulforhodamine B assay; conditions: read-out: Activity
EKVX = test: Cytotoxicity against human EKVX cells assessed as cell growth at 10 uM after 48 hrs by sulforhodamine B assay; conditions: read-out: Activity; summary of the method: as §3
HL-60(TB) = test: Growth inhibition of human HL-60(TB) cells after 48 hrs by sulforhodamine B assay; conditions: HL-60, 48 h; for CC50: read-out: LC50 (the source's name)
Summary of the method: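 HL-60(TB) suspension cells in RPMI 1640 with 5% FBS and 2 mM L-glutamine were treated for 48 h at five concentrations (0.01–100 µM). Settled cells were fixed with 16% TCA (final), SRB-stained and read at 515 nm. GI50 was the concentration giving (Ti−Tz)/(C−Tz)×100 = 50 from log concentration–growth curves, expressed as ">" if not reached at the top concentration.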

TK-10 [5] = test: Cytotoxicity against human TK10 cells assessed as cell growth at 10 '-5 M after 48 hrs by sulforhodamine B assay; conditions: TK-10, 48 h, read-out: Activity
UO-31 [6] = test: Cytotoxicity against human UO31 cells assessed as cell growth at 10 '-5 M after 48 hrs by sulforhodamine B assay; conditions: UO-31, 48 h, read-out: Activity
MDA-MB-231 = test: Cytotoxicity against human MDA-MB-231 cells assessed as cell growth at 1 uM after 48 hrs by sulforhodamine B assay; conditions: MDA-MB-231, 48 h, read-out: Activity
UO-31 [7] = test: Growth inhibition of human UO31 cells after 48 hrs by sulforhodamine B assay; conditions: UO-31, 48 h; for CC50: read-out: LC50 (the source's name); summary of the method: as §2
SN12C = test: Cytotoxicity against human SN12C cells assessed as cell growth at 10 '-5 M after 48 hrs by sulforhodamine B assay; conditions: read-out: Activity
SK-MEL-5 [8] = test: Cytotoxicity against human SK-MEL-5 cells assessed as cell growth at 1 uM after 48 hrs by sulforhodamine B assay; conditions: SK-MEL-5, 48 h, read-out: Activity
PC-3 = test: Cytotoxicity against human PC3 cells assessed as cell growth at 10 uM after 48 hrs by sulforhodamine B assay; conditions: PC-3, 48 h, read-out: Activity
SR = test: Cytotoxicity against human SR cells assessed as cell growth at 1 uM after 48 hrs by sulforhodamine B assay; conditions: read-out: Activity
SF-268 = test: Growth inhibition of human SF268 cells after 48 hrs by sulforhodamine B assay; conditions: SF-268, 48 h; summary of the method: as §2
LOX IMVI [9] = test: Cytotoxicity against human LOXIMVI cells assessed as cell growth at 10 '-5 M after 48 hrs by sulforhodamine B assay; conditions: read-out: Activity
SF-539 = test: Cytotoxicity against human SF539 cells assessed as cell growth at 10 '-5 M after 48 hrs by sulforhodamine B assay; conditions: SF-539, 48 h, read-out: Activity
NCI-H322M = test: Cytotoxicity against human NCI-H322M cells assessed as cell growth at 0.01 uM after 48 hrs by sulforhodamine B assay; conditions: read-out: Activity
TK-10 [10] = test: Cytotoxicity against human TK10 cells assessed as cell growth at 0.01 uM after 48 hrs by sulforhodamine B assay; conditions: TK-10, 48 h, read-out: Activity
A549 [11] = test: Cytotoxicity against human A549 cells assessed as cell growth at 100 uM after 48 hrs by sulforhodamine B assay; conditions: A549, 48 h, read-out: Activity; summary of the method: as §1
OVCAR-8 [12] = test: Cytotoxicity against human OVCAR8 cells assessed as cell growth at 10 '-5 M after 48 hrs by sulforhodamine B assay; conditions: OVCAR-8, 48 h, read-out: Activity
OVCAR-8 [13] = test: Cytotoxicity against human OVCAR8 cells assessed as cell growth at 10 uM after 48 hrs by sulforhodamine B assay; conditions: OVCAR-8, 48 h, read-out: Activity
SNB-19 [14] = test: Cytotoxicity against human SNB19 cells assessed as cell growth at 1 uM after 48 hrs by sulforhodamine B assay; conditions: SNB-19, 48 h, read-out: Activity
U-251 = test: Cytotoxicity against human U251 cells assessed as cell growth at 10 uM after 48 hrs by sulforhodamine B assay; conditions: U-251, 48 h, read-out: Activity
SNB-19 [15] = test: Cytotoxicity against human SNB19 cells assessed as cell growth at 0.01 uM after 48 hrs by sulforhodamine B assay; conditions: SNB-19, 48 h, read-out: Activity
LOX IMVI [16] = test: Cytotoxicity against human LOXIMVI cells assessed as cell growth at 10 uM after 48 hrs by sulforhodamine B assay; conditions: read-out: Activity

| Structure (SMILES) | growth at 1 µM (A549 [1]) [%] | growth at 0.01 µM (BT-549) [%] | growth at 0.01 µM (OVCAR-3) [%] | growth at 0.01 µM (SK-MEL-5 [2]) [%] | GI50 (NCI-H226) [µM] | LC50 (NCI-H226) [µM] | TGI (NCI-H226) [µM] | growth at 10 µM [3] [%] | growth at 10 µM (SK-MEL-5 [4]) [%] | growth at 10 µM (T47D) [%] | growth at 10 µM (EKVX) [%] | TGI (HL-60(TB)) [µM] | CC50 (HL-60(TB)) [µM] | growth at 10 µM (TK-10 [5]) [%] | growth at 10 µM (UO-31 [6]) [%] | growth at 1 µM (MDA-MB-231) [%] | TGI (UO-31 [7]) [µM] | CC50 (UO-31 [7]) [µM] | growth at 10 µM (SN12C) [%] | growth at 1 µM (SK-MEL-5 [8]) [%] | further results |
| --- | --- | --- | --- | --- | --- | --- | --- | --- | --- | --- | --- | --- | --- | --- | --- | --- | --- | --- | --- | --- | --- |
| Cc1ccc2nc(Nc3c(C)cccc3C)sc2c1 | 83 | 98 | 101 | 95 | > 100 | > 100 | > 100 | 40 | 33 | 45.8 | 39 | > 100 | > 100 | 61.3 | 43.7 | 37 | > 100 | > 100 | 50 | 66 | growth at 10 µM (PC-3): 49%; growth at 1 µM (SR): 19%; GI50 (SF-268): 29.3 µM; LC50 (concentration killing 50% of the starting cells) (SF-268): > 100 µM; TGI (SF-268): > 100 µM; growth at 10 µM (LOX IMVI [9]): 24.7%; growth at 10 µM (SF-539): 45.3%; growth at 0.01 µM (NCI-H322M): 97%; growth at 0.01 µM (TK-10 [10]): 104%; growth at 100 µM (A549 [11]): 69%; growth at 10 µM (OVCAR-8 [12]): 56.4%; growth at 10 µM (OVCAR-8 [13]): 67%; growth at 1 µM (SNB-19 [14]): 61%; growth at 10 µM (U-251): 63%; growth at 0.01 µM (SNB-19 [15]): 94%; growth at 10 µM (LOX IMVI [16]): 23% |
| Clc1cccc(Cl)c1Nc1nc2cccc(Cl)c2s1 | 55 | 102 | 98 | 94 | 1.18 | 6.95 | 2.86 | -41 | -95 | -4.9 | -89 | 3.75 | 20.6 | -35.7 | -55.1 | 17 | 1.67 | 4.44 | -71.5 | 50 | GI50 (HL-60(TB)): 1.32 µM; GI50 (UO-31 [7]): 0.161 µM; growth at 10 µM (PC-3): -68%; growth at 1 µM (SR): 51%; GI50 (SF-268): 1.2 µM; LC50 (concentration killing 50% of the starting cells) (SF-268): 5.66 µM; TGI (SF-268): 2.61 µM; growth at 10 µM (LOX IMVI [9]): -88.3%; growth at 10 µM (SF-539): -47.5%; growth at 0.01 µM (NCI-H322M): 92%; growth at 0.01 µM (TK-10 [10]): 98%; growth at 100 µM (A549 [11]): -55%; growth at 10 µM (OVCAR-8 [12]): -13.8%; growth at 10 µM (OVCAR-8 [13]): -71%; growth at 1 µM (SNB-19 [14]): 68%; growth at 10 µM (U-251): -84%; growth at 0.01 µM (SNB-19 [15]): 91%; growth at 10 µM (LOX IMVI [16]): -83% |
